TAAR1 antag = human TAAR1 antagonism | Q96RJ0 | CHO RD-HGA16 TAAR1, Fluo-8 calcium fluorescence, antagonist | inhibition, % at 3 µM | 360,000 tested, 1.5% active | AID 624466;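 active = inhibition above a per-plate cutoff, the mean inhibition of test compounds on that plate plus 3 SD, cut at about 49% in these data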;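 note: 0% = DMSO plus EC80 beta-PEA response and 100% = DMSO alone without agonist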
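Material: RD-HGA16 CHO cells with stable hTAAR1 and Gα16; Dosing: single nominal final test compound concentration of 3 µM; Schedule: seeding 17-24 h prior, 75-min 37 °C, 30-min RT dye loading; Detection: kinetic Fluo-8 calcium fluorescence measurement; Measure: % inhibition from peak post-agonist over basal fluorescence ratio; Benchmarks: vehicle and agonist controls.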
GPR7 antagonist = blocks human GPR7 receptor signaling | inhibition, % at 4.4 µM | P48145 | GPR7-expressing cells, fluorescence antagonist assay | AID 1861 | 290,000 tested, 1.1% active; in the data active = inhibition above about 16%, passing the limit was not always enough;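 note: cells stimulated with the agonist NPW; 0% = agonist with vehicle and 100% = vehicle without agonist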
Target sequence (P48145 whole entry, looked up): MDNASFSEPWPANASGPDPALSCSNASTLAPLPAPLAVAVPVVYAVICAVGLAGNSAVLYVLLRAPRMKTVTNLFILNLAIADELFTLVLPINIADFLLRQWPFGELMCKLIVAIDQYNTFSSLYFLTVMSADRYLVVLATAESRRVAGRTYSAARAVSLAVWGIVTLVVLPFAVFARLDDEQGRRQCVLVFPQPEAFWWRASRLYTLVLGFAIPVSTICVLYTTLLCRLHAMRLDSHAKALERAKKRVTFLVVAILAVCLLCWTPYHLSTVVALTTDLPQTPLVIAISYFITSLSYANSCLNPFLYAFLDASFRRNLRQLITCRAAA
OX1R antag-1 = OX1R (human) antagonism; O43613; OX1R-expressing cells, FRET antagonist read-out; inhibition, % at 6.6 µM; 330,000 tested, 1.8% active; in the data active = inhibition mostly above about 38%, no sharp cut-off; inactive = mostly below about 40%;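 note: 0% = agonist challenge alone and 100% = reference antagonist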
Target sequence (O43613 whole entry, looked up): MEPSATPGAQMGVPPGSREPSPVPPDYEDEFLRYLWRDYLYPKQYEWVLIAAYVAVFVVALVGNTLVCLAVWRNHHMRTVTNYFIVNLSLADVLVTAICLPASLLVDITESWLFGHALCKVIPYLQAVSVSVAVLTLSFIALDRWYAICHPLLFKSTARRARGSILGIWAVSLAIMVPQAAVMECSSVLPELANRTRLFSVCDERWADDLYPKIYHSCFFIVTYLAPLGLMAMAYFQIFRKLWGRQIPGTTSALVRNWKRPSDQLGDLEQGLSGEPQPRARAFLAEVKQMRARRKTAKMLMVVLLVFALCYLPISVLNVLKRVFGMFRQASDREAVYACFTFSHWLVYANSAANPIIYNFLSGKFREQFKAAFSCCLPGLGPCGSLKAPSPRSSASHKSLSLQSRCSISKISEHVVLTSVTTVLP
OX1R antag-2 = human HCRTR1 antagonism; O43613; CHO/OX1R cells, Fluo-8 calcium fluorescence, orexin A; inhibition, % at 5 µM; 330,000 tested, 0.43% active; AID 434989;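 active = inhibition above its plate's threshold, mean inhibition of all tested compounds on the plate plus 3 SD, cut at about 37% in these data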;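 note: 0% = orexin A challenge wells and 100% = SB-334867-A antagonist wells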
CHO parental Ca = signal in parental CHO cells, OX1R antagonist counter-screen. parental CHO-K1, ATP-induced calcium, Fluo-8 fluorescence. inhibition, % at 5.6 µM. 330,000 tested, 0.63% active. AID 463079;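 active = inhibition above that plate's mean sample inhibition plus 3 SD, cut at about 26% in these data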;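 note: 0% = ATP-challenged DMSO wells and 100% = DMSO wells without ATP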
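Material: Parental CHO cells | Reagent: ATP | Compound dosing: Single nominal dose of 5.6 µM per compound | Detection: Intracellular calcium via Fluo-8 no-wash fluorescent dye | Read-out: % inhibition of ATP-induced calcium mobilization | Benchmarks: Low control ATP plus DMSO, high control DMSO only | Replicates: Singlicate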
TAAR1 agonist = human TAAR1 agonism. Q96RJ0. CHO RD-HGA16 TAAR1, Fluo-8 calcium fluorescence; vehicle wells 0%, saturating PEA agonist 100%. activation, % at 3 µM. 360,000 tested, 0.99% active. AID 624467;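 active = activation above the mean activation of all test compounds in the run plus 3 SD, cut at about 38% in these data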
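Benchmarks: low control DMSO, high control PEA (EC100); System: CHO RD-HGA16 cells carrying human TAAR1 plus Gα16; Detection: Fluo-8 fluorescence, 5 s baseline then 140 s kinetic read; Schedule: 17-24 h plating, Fluo-8 75 min 37 °C, 30 min RT; Read-out basis: % activation from peak over basal fluorescence ratio, DMSO-to-PEA scaled.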
Active calls of the source: *; . = not tested or not shown. Hits are enriched below; roughly 4.6% of the tested compounds scored in any of these assays.

SMILES	TAAR1 antag	GPR7 antagonist	OX1R antag-1	OX1R antag-2	CHO parental Ca	TAAR1 agonist
COC(=O)N/N=C(\C)c1cccs1	-16.8	-10.6	-0.6	-10.5	-2.7	-0.8
COc1c(O)cccc1[C@@H](O)C1CCN(CCc2ccc(F)cc2)CC1	0.5	.	-1.5	20.9	0.7	5.6
CN(C)S(=O)(=O)c1cccc(NC(=O)c2cc(-c3cccs3)nc3ccccc23)c1	64.5*	-1.0	26.4	-2.8	-2.2	16.3
NC(=Nc1ccc(Cl)cc1)c1ccccc1	16.7	0.3	13.1	-5.5	-6.9	43.3*
CC(C)Cn1c(N)c(C(=O)COC(=O)c2c(F)cccc2F)c(=O)n(C)c1=O	13.4	2.6	19.9	6.3	3.0	39.0*
Cc1ccc(CNC(=O)CCC(=O)n2ncc3cc(C)ccc32)cc1	-18.2	-6.0	2.5	-3.2	7.4	-2.7
COc1cc(/C=C(\C#N)C(=O)Nc2cccc(C(=O)O)c2)ccc1OCc1ccc(Cl)cc1	5.7	3.7	13.5	-13.0	-9.0	2.2
CCOC(=O)c1cnc(-c2ccccc2)nc1Oc1ccc(Cl)c(Cl)c1	1.2	18.5*	6.5	-7.3	-3.7	9.7
CCN(CCC(=O)Nc1cc(OC)ccc1OC)Cc1ccccc1	-18.0	.	.	.	.	4.2
CCOc1ccccc1NC(=O)C1CCN(c2nc(-c3ccc(OC)cc3)no2)CC1	-7.7	3.9	12.6	-12.4	-5.5	1.1
C/C(=N\NC(=O)C1CC1)c1ccc(OC(F)F)cc1OC(F)F	-6.9	-8.6	13.8	-24.4	-9.9	0.7
COc1ccc(OC)c(NC(=O)C(=O)NNC(=O)C23CC4CC(CC(C4)C2)C3)c1	-19.1	-4.1	26.6	-7.5	-9.1	53.7*
Cc1ccc(NC(=O)c2cc3ccccc3oc2=N)cc1	-17.2	-3.2	-1.1	7.8	5.4	0.1
O=C(N/N=C/c1c(O)ccc2ccccc12)c1cccc(C(F)(F)F)c1	61.9*	-12.5	36.1	56.3*	6.7	58.0*
O=Nc1c(O)n(Cc2ccccc2)c2ccccc12	-14.4	-14.4	6.5	-5.4	6.5	0.4
O=C(CC1SC(=O)N(Cc2cccc3ccccc23)C1=O)Nc1nccs1 (stereo not given)	16.3	9.7	62.0*	-11.8	-26.6	4.4
CCOC(=O)C1=C(CSc2nc3ccccc3s2)NC(=O)NC1c1cc(C)ccc1C (stereo not given)	1.1	-4.0	48.8*	26.6	-28.7	-1.5
CCOC(=O)CSc1nc(-c2ccccc2)nc2ccccc12	3.5	2.9	37.6*	-15.0	-18.0	13.1
CC(=O)Nc1ccc(S(=O)(=O)N2c3ccccc3C(C)=CC2(C)C)cc1	-16.9	22.3*	21.2	-15.8	-13.3	5.7
CC1=CC(C)(C)N(S(=O)(=O)c2ccc(F)cc2)c2ccccc21	-9.8	-2.7	28.9	-13.9	-17.4	4.2
C=CCn1c(-c2cccs2)nc2nc3ccccc3nc21	14.9	-16.1	72.4*	-13.2	-20.5	11.3
C(=CCSc1ccccn1)CSc1ccccn1	-12.3	.	.	.	.	2.3
CCCNC(=O)/C(C#N)=C1\N=C(NC(=O)c2ccco2)c2ccccc21	-5.8	6.0	46.6*	-5.5	-2.3	1.2
O=C1c2c(-c3ccc(Br)cc3)noc2CCN1Cc1cn(Cc2cccnc2)nn1	-21.3	.	.	.	.	0.1
CC1(OC(=O)C2CCCC2)C(=O)C=C2C=C(C3CC3)OC=C2C1=O (stereo not given)	.	.	16.6	-11.0	-11.7	.
SMILES	TAAR1 antag	GPR7 antagonist	OX1R antag-1	OX1R antag-2	CHO parental Ca	TAAR1 agonist
O=C(N[C@H](Cc1ccccc1)C(=O)N(CCC1=CCCCC1)CC1CC1)[C@H]1O[C@@H](n2ccc(=O)[nH]c2=O)[C@H](O)[C@@H]1O	-4.6	.	.	.	.	0.1
O=C(Oc1cccc(C(=S)N2CCOCC2)c1)c1cc([N+](=O)[O-])cc([N+](=O)[O-])c1	-3.2	-6.4	67.6*	-14.3	-8.3	-1.2
Cc1cccc(N2CCN(C(=O)Cn3sc4nc(C)cc(C)c4c3=O)CC2C)c1 (stereo not given)	.	4.5	4.9	39.8	36.0*	.
CCOC(=O)c1cnc(-n2nc(C)cc2C)nc1NC	-3.5	-10.5	7.1	-10.5	-3.9	18.1
COc1cc(/C=C2\S/C(=N/S(=O)(=O)c3ccc(C)cc3)NC2=O)c([N+](=O)[O-])cc1OC	-9.3	-9.5	39.2*	-13.4	-4.8	6.4
COc1ccc2c(c1OC)C(=O)N(c1cccc(C)c1)C2	2.4	-6.6	18.6	-8.0	-17.0	2.7
O=C(Nc1nnc(-c2cccs2)o1)c1cc(-c2ccccc2)nc2ccccc12	-8.0	-2.0	46.2*	-5.3	-5.1	21.7
Cc1cc(/C=C\c2ccc3cc(N(C)C)ccc3[n+]2C)c(C)n1-c1ccccc1	.	.	80.2*	51.0*	54.0*	.
COC(=O)CCNS(=O)(=O)c1ccc2nsnc2c1	6.5	.	62.8*	-13.4	-5.4	2.6
CC(=O)c1cccc(-c2ccnc3c2CC(C(=O)Nc2cccc(OC(F)(F)F)c2)O3)c1 (stereo not given)	16.7	.	.	.	.	-0.3
O=C(CSc1nc2ccc([N+](=O)[O-])cc2[nH]1)c1ccc2ccccc2c1	52.4*	-14.3	34.0	-19.2	0.7	6.5
COc1cc(/C=N/NC(=S)NC(C)C)ccc1OCC(=O)Nc1c(C)cc(C)cc1C	49.8*	-7.7	7.0	-19.1	-3.0	7.2
COc1cccc(C2Nc3ccccc3C(=O)N2c2ccc(F)cc2)c1O (stereo not given)	-9.9	0.8	-11.3	-8.1	-5.6	2.0
O=C(CSCC(=O)NC1CC1)Nc1ccc2ccccc2c1	-10.1	20.0*	.	.	.	-1.3
Cc1[nH]c2ccccc2c1C(=O)CN1C(=O)NC2(CC(C)CC(C)(C)C2)C1=O (stereo not given)	53.4*	18.6*	19.5	-2.5	-7.1	17.0
C[C@@]12C(=O)N(CC3CC3)CC(=O)N1[C@H](C1CC1)[C@@H]1C(=O)N(c3ccccc3)C(=O)[C@@H]12	-10.0	-0.1	16.9	-8.1	-6.6	5.0
Cc1cccn2c(=O)c3cc(C(=O)NCC4CCCO4)c(=N)n(Cc4cccnc4)c3nc12 (stereo not given)	6.1	5.3	60.0*	-24.2	-3.3	5.5
Cc1ccc([N+](=O)[O-])cc1NC(=O)c1ccc(C(C)(C)C)cc1	53.5*	1.7	15.1	11.2	-3.9	7.3
O=C(NNC(=S)NCc1ccccc1)c1cccc([N+](=O)[O-])c1	-25.0	-4.4	23.7	-7.4	-1.4	0.6
Cc1cc(Cl)c(S(=O)(=O)N2CCSCC2)cc1OCC(=O)NC1CCCCC1	53.8*	4.3	-0.1	-0.3	9.2	22.4
O=C(Nc1ccc(F)cc1)Nc1ccc2c(c1)CCC2	19.4	-9.6	10.1	6.9	39.0*	1.5
C=C1CCN(c2ccc(C(=O)O)cc2[N+](=O)[O-])CC1	.	.	69.8*	-15.3	-6.0	.
